{
  "source": "ChEMBL document CHEMBL4402601",
  "about": "“Discovery of a Silicon-Containing Pan-Genotype Hepatitis C Virus NS5A Inhibitor” (J Med Chem, 2020)",
  "key": {"Hepatitis C virus [1]": {"system": "Hepatitis C virus", "assay": "Antiviral activity against Hepatitis C virus subtype 1b Con1 subgenomic replicon expressing NS5A infected in human HuH7 cells assessed as reduction in viral replication incubated for 3 days by luciferase reporter gene assay", "format": "functional, organism-based, Hepacivirus hominis", "conditions": "subtype 1b Con1, Huh-7, 72 h", "procedure,_shortened": "(§1)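 HCV replicon cell assay; inhibition of replication read as decrease in luciferase signal. Percent inhibition computed at each compound concentration; EC50 (pM) from nonlinear regression fit to a 4-parameter logistic equation. Values are means of triplicate wells, with each experiment run at least twice.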"}, "Hepatitis C virus [2]": {"system": "Hepatitis C virus", "assay": "Antiviral activity against Hepatitis C virus subtype 3a subgenomic replicon expressing NS5A infected in human HuH7 cells assessed as reduction in viral replication incubated for 3 days by luciferase reporter gene assay", "format": "functional, organism-based, Hepacivirus hominis", "conditions": "Huh-7, 72 h", "procedure,_shortened": "as §1"}, "Hepatitis C virus [3]": {"system": "Hepatitis C virus", "assay": "Antiviral activity against Hepatitis C virus subtype 4a subgenomic replicon expressing NS5A infected in human HuH7 cells assessed as reduction in viral replication incubated for 3 days by luciferase reporter gene assay", "format": "functional, organism-based, Hepacivirus hominis", "conditions": "Huh-7, 72 h"}, "Hepatitis C virus [4]": {"system": "Hepatitis C virus", "assay": "Antiviral activity against Hepatitis C virus subtype 1a H77 subgenomic replicon expressing NS5A M28T mutant infected in human HuH7 cells assessed as reduction in viral replication incubated for 3 days by luciferase reporter gene assay", "format": "functional, organism-based, Hepacivirus hominis", "conditions": "subtype 1a H77, Huh-7, 72 h", "procedure,_shortened": "(§2)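 NS5A resistance-associated variants introduced into GT1a-H77 or GT1b-Con1 replicons. In transient assays, each variant replicon was electroporated into a Huh-7-derived cell line. Inhibition measured as drop in luciferase signal. Percent inhibition computed per concentration; EC50 from 4-parameter logistic nonlinear fit. Fold resistance is variant EC50 relative to the matching reference replicon.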"}, "Hepatitis C virus [5]": {"system": "Hepatitis C virus", "assay": "Antiviral activity against Hepatitis C virus subtype 1a H77 subgenomic replicon expressing NS5A Y93C mutant infected in human HuH7 cells assessed as reduction in viral replication incubated for 3 days by luciferase reporter gene assay", "format": "functional, organism-based, Hepacivirus hominis", "conditions": "subtype 1a H77, Huh-7, 72 h", "procedure,_shortened": "as §2"}, "Hepatitis C virus [6]": {"system": "Hepatitis C virus", "assay": "Antiviral activity against Hepatitis C virus subtype 1a H77 subgenomic replicon expressing NS5A Y93N mutant infected in human HuH7 cells assessed as reduction in viral replication incubated for 3 days by luciferase reporter gene assay", "format": "functional, organism-based, Hepacivirus hominis", "conditions": "subtype 1a H77, Huh-7, 72 h", "procedure,_shortened": "as §2"}, "Hepatitis C virus [7]": {"system": "Hepatitis C virus", "assay": "Antiviral activity against Hepatitis C virus subtype 1b Con1 replicon expressing NS5A L31V mutant infected in human HuH7 cells assessed as reduction in viral replication incubated for 3 days by luciferase reporter gene assay", "format": "functional, organism-based, Hepacivirus hominis", "conditions": "subtype 1b Con1, Huh-7, 72 h", "procedure,_shortened": "as §2"}, "Hepatitis C virus [8]": {"system": "Hepatitis C virus", "assay": "Antiviral activity against Hepatitis C virus subtype 1b Con1 replicon expressing NS5A P32L mutant infected in human HuH7 cells assessed as reduction in viral replication incubated for 3 days by luciferase reporter gene assay", "format": "functional, organism-based, Hepacivirus hominis", "conditions": "subtype 1b Con1, Huh-7, 72 h", "procedure,_shortened": "as §2"}, "Hepatitis C virus [9]": {"system": "Hepatitis C virus", "assay": "Resistance index, ratio of EC50 for Hepatitis C virus subtype 1a H77 subgenomic replicon expressing NS5A M28T mutant infected in human HuH7 cells to EC50 for Hepatitis C virus subtype 1a H77 subgenomic replicon expressing NS5A infected in human HuH7 cells", "format": "functional, Hepacivirus hominis"}, "Hepatitis C virus [10]": {"system": "Hepatitis C virus", "assay": "Resistance index, ratio of EC50 for Hepatitis C virus subtype 1a H77 subgenomic replicon expressing NS5A Q30E mutant infected in human HuH7 cells to EC50 for Hepatitis C virus subtype 1a H77 subgenomic replicon expressing NS5A infected in human HuH7 cells", "format": "functional, Hepacivirus hominis"}, "Hepatitis C virus [11]": {"system": "Hepatitis C virus", "assay": "Resistance index, ratio of EC50 for Hepatitis C virus subtype 1b Con1 subgenomic replicon expressing NS5A L31W mutant infected in human HuH7 cells to EC50 for Hepatitis C virus subtype 1b Con1 subgenomic replicon expressing NS5A infected in human HuH7 cells", "format": "functional, Hepacivirus hominis"}, "[12]": {"assay": "Metabolic stability in rat liver microsomes assessed as compound remaining at 1 uM incubated for 60 mins by UPLC-MS/MS analysis", "format": "ADME, Microsome", "conditions": "read-out: Stability", "procedure,_shortened": "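Pooled mouse, rat or human liver microsomes (0.5 mg/mL) with 1 μM compound, 1 mM NADPH, 5 mM MgCl₂ and 100 mM potassium phosphate pH 7.4. Pre-incubated 5 min at 37 °C, started with NADPH, then run 60 min at 37 °C. Quenched with ice-cold acetonitrile containing internal standard; parent remaining measured by UPLC-MS/MS.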"}, "[13]": {"assay": "Volume of distribution in mouse at 2 mg/kg, iv by UPLC-MS/MS analysis", "format": "ADME, organism-based", "conditions": "in vivo", "procedure,_shortened": "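Mice fasted overnight, given a single 2 mg/kg iv dose. Vehicle was the oral formulation (2:2:96 alcohol:Tween 80:glucose injection) diluted 2.5-fold with 10% glucose injection. Plasma concentrations measured by UPLC-MS/MS.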"}, "[14]": {"assay": "AUClast in mouse at 2 mg/kg, iv by UPLC-MS/MS analysis", "format": "ADME, organism-based", "conditions": "in vivo", "procedure,_shortened": "(§3)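 Overnight-fasted mice dosed iv once at 2 mg/kg. Vehicle was 2:2:96 (v/v) alcohol : Tween 80 : glucose injection diluted 2.5 times with 10% glucose injection. Plasma concentration measured by UPLC-MS/MS.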"}, "[15]": {"assay": "Clearance in mouse plasma at 2 mg/kg, iv by UPLC-MS/MS analysis", "format": "ADME, organism-based", "procedure,_shortened": "as §3"}, "[16]": {"assay": "AUClast in mouse at 10 mg/kg, po by UPLC-MS/MS analysis", "format": "ADME, organism-based", "conditions": "in vivo", "procedure,_shortened": "(§4)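 Overnight-fasted mice given a single 10 mg/kg oral dose in 2:2:96 (v/v) alcohol : Tween 80 : glucose injection. Plasma levels by UPLC-MS/MS. Bioavailability derived against a 2 mg/kg iv arm using the same formulation diluted 2.5 times with 10% glucose injection.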"}, "[17]": {"assay": "Oral bioavailability in mouse at 10 mg/kg by UPLC-MS/MS analysis", "format": "ADME, organism-based", "conditions": "in vivo", "procedure,_shortened": "as §4"}, "[18]": {"assay": "Half life in dog at 5 mg/kg, po by UPLC-MS/MS analysis", "format": "ADME, organism-based, Canis lupus familiaris", "conditions": "in vivo"}, "[19]": {"assay": "Tmax in dog at 5 mg/kg, po by UPLC-MS/MS analysis", "format": "ADME, organism-based, Canis lupus familiaris", "conditions": "in vivo"}, "[20]": {"assay": "Cmax in dog at 5 mg/kg, po by UPLC-MS/MS analysis", "format": "ADME, organism-based, Canis lupus familiaris", "design": "dose 5 mg/kg, route oral", "conditions": "in vivo"}, "[21]": {"assay": "AUC (0 to 48 hrs) in dog at 5 mg/kg, po by UPLC-MS/MS analysis", "format": "ADME, organism-based, Canis lupus familiaris", "design": "time < 48 hr, dose 5 mg/kg, route oral", "conditions": "in vivo"}, "[22]": {"assay": "Drug distribution in mouse plasma at 10 mg/kg, po incubated for 0.5 hrs by UPLC-MS/MS analysis", "format": "ADME, organism-based", "procedure,_shortened": "(§5)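 Oral dosing in mice and rats; compound measured in plasma and liver by UPLC-MS/MS at each time point, n = 3 (mean ± SD). LPR is mean liver concentration divided by mean plasma concentration.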"}, "[23]": {"assay": "Drug distribution in mouse plasma at 10 mg/kg, po incubated for 3 hrs by UPLC-MS/MS analysis", "format": "ADME, organism-based", "procedure,_shortened": "as §5"}, "[24]": {"assay": "Drug distribution in rat plasma at 10 mg/kg, po incubated for 0.5 hrs by UPLC-MS/MS analysis", "format": "ADME, organism-based", "procedure,_shortened": "as §5"}, "[25]": {"assay": "Drug distribution in rat plasma at 10 mg/kg, po incubated for 8 hrs by UPLC-MS/MS analysis", "format": "ADME, organism-based", "procedure,_shortened": "as §5"}, "[26]": {"assay": "Drug distribution in mouse liver at 10 mg/kg, po incubated for 3 hrs by UPLC-MS/MS analysis", "format": "ADME, organism-based", "conditions": "read-out: Drug uptake", "procedure,_shortened": "as §5"}, "[27]": {"assay": "Drug distribution in rat liver at 10 mg/kg, po incubated for 3 hrs by UPLC-MS/MS analysis", "format": "ADME, organism-based", "conditions": "read-out: Drug uptake", "procedure,_shortened": "as §5"}, "[28]": {"assay": "Ratio of drug distribution in rat liver to drug distribution in rat plasma measured after 0.5 hrs by UPLC-MS/MS analysis", "format": "ADME, cell-free", "procedure,_shortened": "as §5"}, "[29]": {"assay": "Toxicity in mouse assessed as increase in cholesterol level at 300 mg/kg, po administered for 14 days and measured on day 14", "format": "organism-based", "conditions": "in vivo, 336 h", "procedure,_shortened": "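Mice randomised after acclimation into two groups of 5 males and 5 females. Compound at 300 mg/kg or vehicle alone given once daily by oral gavage for 14 days. Clinical signs observed daily. Body weight and food intake recorded on day 1, then twice weekly. Animals killed after the 14th dose.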"}},
  "data": [
    {"compound": "COC(=O)N[C@H](C(=O)N1CCC[C@H]1C(=O)Nc1ccc([C@@H]2CC[C@@H](c3ccc(NC(=O)[C@@H]4CCCN4C(=O)[C@@H](NC(=O)OC)[C@@H](C)OC)cc3)N2c2cc(F)c(N3CC[Si](C)(C)CC3)c(F)c2)cc1)[C@@H](C)OC", "values": [
      {"measurement": "EC50", "setting": "Hepatitis C virus [1]", "value": 1.7, "unit": "pM"},
      {"measurement": "EC50", "setting": "Hepatitis C virus [2]", "value": 3, "unit": "pM"},
      {"measurement": "EC50", "setting": "Hepatitis C virus [3]", "value": 0.33, "unit": "pM"},
      {"measurement": "EC50", "setting": "Hepatitis C virus [4]", "value": 2.37, "unit": "pM"},
      {"measurement": "EC50", "setting": "Hepatitis C virus [5]", "value": "> 0.25", "unit": "nM"},
      {"measurement": "EC50", "setting": "Hepatitis C virus [6]", "value": "> 0.25", "unit": "nM"},
      {"measurement": "EC50", "setting": "Hepatitis C virus [7]", "value": 3.81, "unit": "pM"},
      {"measurement": "EC50", "setting": "Hepatitis C virus [8]", "value": 1.64, "unit": "pM"},
      {"measurement": "Ratio EC50", "setting": "Hepatitis C virus [9]", "value": 1.9},
      {"measurement": "Ratio EC50", "setting": "Hepatitis C virus [10]", "value": 175},
      {"measurement": "Ratio EC50", "setting": "Hepatitis C virus [11]", "value": 11.4},
      {"measurement": "remaining at 1 h, 1 µM", "setting": "[12]", "value": 76.3, "unit": "%"},
      {"measurement": "Vd", "setting": "[13]", "value": 1.56, "unit": "L/kg"},
      {"measurement": "AUClast", "setting": "[14]", "value": 17863, "unit": "ng/hr.ml"},
      {"measurement": "clearance", "setting": "[15]", "value": 1.67, "unit": "mL/min/kg"},
      {"measurement": "AUClast", "setting": "[16]", "value": 6446, "unit": "ng/hr.ml"},
      {"measurement": "bioavailability", "setting": "[17]", "value": 7.2, "unit": "%"},
      {"measurement": "half-life", "setting": "[18]", "value": 1270, "unit": "min"},
      {"measurement": "Tmax", "setting": "[19]", "value": 5.3, "unit": "h"},
      {"measurement": "Cmax", "setting": "[20]", "value": 395, "unit": "ng/mL"},
      {"measurement": "AUC", "setting": "[21]", "value": 8020, "unit": "ng·h/mL"},
      {"measurement": "concentration at 0.5 h", "setting": "[22]", "value": 160, "unit": "ng/mL"},
      {"measurement": "concentration at 3 h", "setting": "[23]", "value": 308, "unit": "ng/mL"},
      {"measurement": "concentration at 0.5 h", "setting": "[24]", "value": 40.9, "unit": "ng/mL"},
      {"measurement": "concentration at 8 h", "setting": "[25]", "value": 16.4, "unit": "ng/mL"},
      {"measurement": "concentration at 3 h", "setting": "[26]", "value": 1580, "unit": "ng/g"},
      {"measurement": "concentration at 3 h", "setting": "[27]", "value": 1110, "unit": "ng/g"},
      {"measurement": "Kp at 0.5 h", "setting": "[28]", "value": 2.7},
      {"measurement": "Activity", "setting": "[29]", "value": "Non-Toxic"}
    ]}
  ]
}
